Converted amounts (≈) assume the structure as drawn. The source made the active and inactive calls. The rule behind the calls is not given here.
Experiments:
[1] = Cytotoxicity against Swiss mouse peritoneal macrophages after 24 hrs by MTT assay; format: cell-based, Peritoneal macrophage cell
How it was run: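 Macrophages were collected from Swiss mice 5 days after thioglycollate (3%) elicitation. About 1 x 10^6 cells per well were incubated in RPMI 1640 with 10% heat-inactivated FBS and compound for 24 h at 37°C, 5% CO₂. MTT was added for 4 h, followed by 10% SDS, and absorbance was read at 540 nm. CC50 was obtained by probit regression.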

[2] = Toxicity in human RBC assessed as induction of hemolytic activity after 1 hr by spectrometer analysis; format: cell-based, Erythrocyte; conditions: red blood cells (RBC)
How it was run: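 A 5% suspension of human erythrocytes in PBS was mixed 4:1 with serial compound dilutions and incubated 1 h at 37°C. The reaction was stopped with PBS (pH 7.2) and spun 10 min at 1000 x g, and supernatant absorbance was read at 540 nm. Haemolysis was expressed relative to a drug-free blank and to water-induced total lysis. HC50 was obtained by probit regression.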

[3] = Selectivity index, ratio of CC50 for Swiss mouse peritoneal macrophages to IC50 for promastigotes of Leishmania amazonensis IFLA/BR/67/PH8; format: functional
How it was run: (§1)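 Promastigote values came from haemocytometer counts after 72 h at 25°C. Axenic amastigote values came from MTT readings after 24 h at 32°C, using amastigotes differentiated at pH 4.6. All 50% values were obtained by probit regression.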

[4] = Selectivity index, ratio of HC50 for human RBC to IC50 for promastigotes of Leishmania amazonensis IFLA/BR/67/PH8; how it was run: as §1
[5] = Selectivity index, ratio of CC50 for Swiss mouse peritoneal macrophages to EC50 for axenic amastigotes of Leishmania amazonensis IFLA/BR/67/PH8; how it was run: as §1
[6] = Selectivity index, ratio of HC50 for human RBC to IC50 for axenic amastigotes of Leishmania amazonensis IFLA/BR/67/PH8; how it was run: as §1
[7] = system: Leishmania amazonensis; assay: Antileishmanial activity against axenic amastigotes of Leishmania amazonensis IFLA/BR/67/PH8 after 24 hrs by MTT assay; conditions: IFLA/BR/67/PH8, 24 h
[8] = system: Leishmania amazonensis; assay: Antileishmanial activity against promastigotes of Leishmania amazonensis IFLA/BR/67/PH8 after 72 hrs by Neubauer haemocytometer counting; conditions: IFLA/BR/67/PH8, 72 h
[9] = system: Leishmania amazonensis; assay: Antileishmanial activity against promastigotes of Leishmania amazonensis IFLA/BR/67/PH8 assessed as induction of early apoptosis using Annexin-V staining at IC50 after 4 hrs by flow cytometry (reference value: 8.3%); format: functional
[10] = system: Leishmania amazonensis; assay: Antileishmanial activity against promastigotes of Leishmania amazonensis IFLA/BR/67/PH8 assessed as induction of early apoptosis using Annexin-V staining at 2 times IC50 after 4 hrs by flow cytometry (reference value: 8.3%); format: functional
[11] = system: Leishmania amazonensis; assay: Antileishmanial activity against promastigotes of Leishmania amazonensis IFLA/BR/67/PH8 assessed as induction of early apoptosis using Annexin-V staining at 4 times IC50 after 4 hrs by flow cytometry (reference value: 8.3%); format: functional
[12] = system: Leishmania amazonensis; assay: Antileishmanial activity against promastigotes of Leishmania amazonensis IFLA/BR/67/PH8 assessed as induction of late apoptosis using Annexin-V/PI staining at IC50 after 4 hrs by flow cytometry (reference value: 12.05%); format: functional
[13] = system: Leishmania amazonensis; assay: Antileishmanial activity against promastigotes of Leishmania amazonensis IFLA/BR/67/PH8 assessed as induction of late apoptosis using Annexin-V/PI staining at 2 times IC50 after 4 hrs by flow cytometry (reference value: 12.05%); format: functional
[14] = system: Leishmania amazonensis; assay: Antileishmanial activity against promastigotes of Leishmania amazonensis IFLA/BR/67/PH8 assessed as induction of late apoptosis using Annexin-V/PI staining at 4 times IC50 after 4 hrs by flow cytometry (reference value: 12.05%); format: functional
[15] = system: Leishmania amazonensis; assay: Antileishmanial activity against promastigotes of Leishmania amazonensis IFLA/BR/67/PH8 assessed as induction of necrosis using Annexin-V-FITC/PI staining at 4 times IC50 after 4 hrs by flow cytometry (reference value: 2.6%); format: functional
[16] = system: Leishmania amazonensis; assay: Antileishmanial activity against promastigotes of Leishmania amazonensis IFLA/BR/67/PH8 assessed as induction of DNA fragmentation at 1 to 4 times IC50 after 24 hrs by agarose gel electrophoresis; format: functional, organism-based
How it was run: (§2)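 Genomic DNA was extracted with phenol/chloroform and run on agarose with GelRed (1:500) for 1 h at […]. Fragmentation was viewed under UV as a qualitative read-out.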

[17] = system: Leishmania amazonensis; assay: Antileishmanial activity against axenic amastigotes of Leishmania amazonensis IFLA/BR/67/PH8 infected in Swiss mouse peritoneal macrophages assessed as reduction of survival rate after 24 hrs by light microscopy analysis; format: functional, organism-based
How it was run: (§3)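 Peritoneal macrophages were plated on glass coverslips at 1 x 10^6 cells/mL in supplemented RPMI 1640 and allowed to adhere for 2 h at 34°C, 5% CO₂. They were infected for 3 h with stationary-phase promastigotes at 10 parasites per macrophage, washed with PBS, then exposed to compound for 24 or 72 h. Coverslips were fixed and Panoptic-stained, and 300 macrophages per coverslip were counted by light microscopy. EC50 was derived by probit regression.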

[18] = system: Leishmania amazonensis; assay: Antileishmanial activity against axenic amastigotes of Leishmania amazonensis IFLA/BR/67/PH8 infected in Swiss mouse peritoneal macrophages assessed as reduction of survival rate after 72 hrs by light microscopy analysis; format: functional, organism-based; how it was run: as §3
[19] = system: Peritoneal macrophage cell; assay: Immunomodulatory activity in Swiss mouse peritoneal macrophages infected with promastigotes form of Leishmania amazonensis IFLA/BR/67/PH8 assessed as increase of TNFalpha production at 6.25 to 25 uM after 72 hrs by sandwich ELISA; format: functional, cell-based
How it was run: (§4)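 Supernatants came from infected macrophages treated for 72 h at 37°C, 5% CO₂. TNF-α, IL-12 and IL-10 were measured by sandwich ELISA at 450 nm against murine recombinant cytokine standards. NO was estimated as nitrite by the Griess reaction at 540 nm against a sodium nitrite standard. LPS (10 mg/L) served as positive control. Three experiments were run in triplicate.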

[20] = system: Peritoneal macrophage cell; assay: Immunomodulatory activity in Swiss mouse peritoneal macrophages infected with promastigotes form of Leishmania amazonensis IFLA/BR/67/PH8 assessed as increase of IL-12 production at 6.25 to 25 uM after 72 hrs by sandwich ELISA; format: functional, cell-based; how it was run: as §4
[21] = system: Peritoneal macrophage cell; assay: Immunomodulatory activity in Swiss mouse peritoneal macrophages infected with promastigotes form of Leishmania amazonensis IFLA/BR/67/PH8 assessed as increase of IL-10 production at 6.25 to 25 uM after 72 hrs by sandwich ELISA; format: functional, cell-based; how it was run: as §4
[22] = system: Leishmania amazonensis; assay: Antileishmanial activity against promastigotes of Leishmania amazonensis IFLA/BR/67/PH8 assessed as induction of necrosis using Annexin-V-FITC/PI staining at IC50 after 4 hrs by flow cytometry (reference value: 2.6%); format: functional
[23] = system: Leishmania amazonensis; assay: Antileishmanial activity against promastigotes of Leishmania amazonensis IFLA/BR/67/PH8 assessed as induction of necrosis using Annexin-V-FITC/PI staining at 2 times IC50 after 4 hrs by flow cytometry (reference value: 2.6%); format: functional
[24] = system: Leishmania amazonensis; assay: Antileishmanial activity against promastigotes of Leishmania amazonensis IFLA/BR/67/PH8 assessed as viable cells using Annexin-V staining at IC50 after 4 hrs by flow cytometry (reference value: 77%); format: functional
[25] = system: Leishmania amazonensis; assay: Antileishmanial activity against promastigotes of Leishmania amazonensis IFLA/BR/67/PH8 assessed as viable cells using Annexin-V staining at 2 times IC50 after 4 hrs by flow cytometry (reference value: 77%); format: functional
[26] = system: Leishmania amazonensis; assay: Antileishmanial activity against promastigotes of Leishmania amazonensis IFLA/BR/67/PH8 assessed as viable cells using Annexin-V staining at 4 times IC50 after 4 hrs by flow cytometry (reference value: 77%); format: functional
[27] = system: Leishmania amazonensis; assay: Antileishmanial activity against promastigotes of Leishmania amazonensis IFLA/BR/67/PH8 assessed as induction of DNA fragmentation at IC50 after 24 hrs by agarose gel electrophoresis; format: functional, organism-based; how it was run: as §2

Row | Compound | CC50 at 24 h [1] [µM] | HC50 at 1 h [2] [µM] | Ratio CC50/IC50 [3] | Selectivity Index [4] | Ratio CC50/EC50 [5] | Selectivity Index [6] | EC50 [7] [µM] | IC50 [8] [µM] | Activity [9] [%] | Activity [10] [%] | Activity [11] [%] | Activity [12] [%] | Activity [13] [%] | Activity [14] [%] | Activity [15] [%] | Activity [22] [%] | Activity [23] [%] | Activity [24] [%] | Activity [25] [%] | Activity [26] [%] | also measured
1 | N#Cc1c(/N=C/c2ccc([N+](=O)[O-])cc2)sc2c1CCCC2 | 229 | > 800 | 1.22 | > 4.27 | 1.07 | > 3.76 | 213 | 187 |  |  |  |  |  |  |  |  |  |  |  |  | 
2 | N#Cc1c(/N=C/c2cc3cc(Br)ccc3[nH]2)sc2c1CCCCC2 | 32 | > 800 | 8.77 | > 219 | 1.59 | > 39.8 | 20.1 | 3.65 | 4.8 | 5.6 | 4.3 | 9.06 | 27.3 | 27.1 | 53.2 | 6.1 | 22.7 | 79.9 | 44.3 | 15.3 | Activity [16]: Active; Activity [17]: Dose-dependent effect; Activity [18]: Dose-dependent effect; Activity [19]: Active; Activity [20]: Active; Activity [21]: inactive
3 | N#Cc1c(/N=C/c2ccc3ncccc3c2)sc2c1CCCCC2 | 438 | 716 | 2.66 | 4.35 | 3.31 | 5.41 | 132 | 165 |  |  |  |  |  |  |  |  |  |  |  |  | 
4 | N#Cc1c(/N=C/c2cccs2)sc2c1CCC2 | 540 | > 800 | 3.87 | > 5.73 | 2.56 | > 3.79 | 211 | 139 |  |  |  |  |  |  |  |  |  |  |  |  | 
5 | C[C@@H]1[C@H](O)[C@@H](C)/C=C/C=C/C=C/C=C/C=C/C=C/C=C/[C@H](O[C@@H]2O[C@H](C)[C@@H](O)[C@H](N)[C@@H]2O)C[C@@H]2O[C@](O)(C[C@@H](O)C[C@@H](O)[C@H](O)CC[C@@H](O)C[C@@H](O)CC(=O)O[C@H]1C)C[C@H](O)[C@H]2C(=O)O [AMPHOTERICIN B] | 0.18 | 11.6 | 1.05 | 68.2 | 0.78 | 50.4 | 0.23 | 0.17 | 6 | 10.4 | 10.3 | 23.8 | 38.8 | 42.2 | 8.6 | 2.8 | 5.2 | 67.2 | 45.5 | 38.8 | Activity [27]: Active; EC50 ([18]; IFLA/BR/67/PH8, 72 h): 169 µg/mL (≈ 183 µM)
